Most compounds without a hit are left out; they make up all but 3.4% or so of the library.
Arr AP2 block: inhibitors of beta-arrestin/AP2 binding, primary screen, biochemical, GPCR trafficking, flow cytometry; 340,000 tested, 0.31% active; inhibition, % at 10 µM; FITC-arrestin peptide / GST-AP2 beads; AP2 beta2 appendage carries R879A mutation;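 active = inhibition above a set limit, near 3 SD of compounds lacking own fluorescence, cut at about 54% in these data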;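 also: plate controls were DMSO wells for no effect and 5 µM unlabelled arrestin peptide for full effect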
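Material – GST-tagged AP2 beta2-adaptin appendage (R879A) on 4 µm glutathione beads · Probe or stimulus – fluorescein-tagged arrestin peptide at 50 nM final · Timing – 12 min plus 1 h, RT · Detection – bead flow cytometry, FITC channel · Read-out basis – inhibition as reduced fluorescein signal on beads, percent · Medium – PBS plus Tween 20 (0.05%) and BSA (0.1%)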
A3G deaminase: APOBEC3G DNA deaminase inhibitors, primary screen, biochemical, fluorescence, single-stranded DNA substrate, uHTS; DNA dC->dU-editing enzyme APOBEC-3G (Homo sapiens), Q9HC16; recombinant A3G, ssDNA deamination FAM/TAMRA fluorescence; inhibition, % at 20 µM; 330,000 tested, 0.28% active; AID 493012, 2011;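 active = inhibition of at least 40% at 20 µM, with no more than 30% in the related APOBEC3A deaminase screen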;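 also: plate controls were DMSO wells with A3G for no effect and wells lacking A3G enzyme for full effect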
PolyA inh: polyadenylation inhibitors in yeast reporter cells, primary screen, luminescence, S. cerevisiae. S. cerevisiae SKY197-pL101 polyadenylation reporter, beta-gal luminescence; efflux-impaired pdr1/pdr3 knockout yeast; score 100 = 6 SD above DMSO. activity score, % at 12 µM. 300,000 tested, 0.02% active;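 active = lowest replicate activity score at least 50, where 100 means six control SD above control mean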;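 also: yeast exposed to compound for 9 h at 30 °C; higher score means more reporter readthrough which indicates perturbed polyadenylation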
AHR activator: AHR activators, primary screen, cell-based, luminescence, luciferase reporter, human; AHR-responsive luciferase reporter cells; activation, % at 5 µM; 320,000 tested, 2.5% active; AID 2796, 2010; in the data active = activation above about 47%;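 also: 0% = vehicle wells and 100% = reference agonist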
UCH37 inh: inhibitors of human UCH37 deubiquitinase, primary screen, biochemical, Ub-AMC cleavage, fluorescence. inhibition, % (concentration not given with the values). 330,000 tested, 0.33% active. Ubiquitin carboxyl-terminal hydrolase isozyme L5 (Homo sapiens), Q9Y5K5. purified proteasome/UCH37;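 active = mean inhibition over replicate wells above about 20%, limit read from the data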;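 also: 0% = compound-free wells with enzyme and 100% = wells lacking proteasome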
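Material: Human UCH37 enzyme supplied as purified proteasome complex | Schedule: 30 min compound-proteasome preincubation then 25 min substrate reaction, room temperature | Detection: AMC fluorescence from Ub-AMC cleavage, excitation 355 nm, emission 460 nm | Benchmarks: Wells without proteasome as full block, compound-free enzyme plus substrate as uninhibited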
APOBEC3A inh: APOBEC3A ssDNA deaminase inhibitors, primary screen, selectivity assay for APOBEC3G inhibitor project, biochemical, FAM/TAMRA oligo cleavage fluorescence. 330,000 tested, 0.41% active. AID 493011, 2011. DNA dC->dU-editing enzyme APOBEC-3A (Homo sapiens), P31941. inhibition, % at 20 µM. recombinant A3A, FAM/TAMRA ssDNA deamination fluorescence;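 active = at least 40% inhibition at 20 µM here, with at most 30% in a related deaminase screen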;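 also: plate controls were A3A with DMSO for no effect and wells lacking A3A enzyme for full effect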
Target sequence (P31941 whole entry, looked up): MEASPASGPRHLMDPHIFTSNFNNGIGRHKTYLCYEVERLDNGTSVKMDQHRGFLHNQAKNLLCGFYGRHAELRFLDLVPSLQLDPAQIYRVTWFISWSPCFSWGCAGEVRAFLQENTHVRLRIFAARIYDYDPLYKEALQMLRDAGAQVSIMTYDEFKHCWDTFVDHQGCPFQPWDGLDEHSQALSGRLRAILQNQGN
AHR act confirm: AHR activators, confirmation, cell-based, luminescence, luciferase reporter, human. shares compounds with AHR activator. human cells, AHR-responsive luciferase reporter. activation, % at 9 µM. 2,300 tested, 87% active. AID 2845, 2010; in the data active = activation above about 49%;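 also: HepG2 hepatoma cells carrying a DRE-driven firefly luciferase reporter; 0% = vehicle wells and 100% = reference agonist wells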
PXR act counter: human PXR activators, counter-screen for AHR activator project, cell-based, luciferase luminescence; cell-based PXR reporter; AID 434939, 2010; activation, % at 11.6 µM; shares compounds with AHR activator; 2,300 tested, 88% active; in the data active = activation above about 11%;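 also: human hepatoma DPX-2 cells expressing full-length human PXR; 0% = DMSO and 100% = reference agonist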
Target sequence (O75469 whole entry, looked up): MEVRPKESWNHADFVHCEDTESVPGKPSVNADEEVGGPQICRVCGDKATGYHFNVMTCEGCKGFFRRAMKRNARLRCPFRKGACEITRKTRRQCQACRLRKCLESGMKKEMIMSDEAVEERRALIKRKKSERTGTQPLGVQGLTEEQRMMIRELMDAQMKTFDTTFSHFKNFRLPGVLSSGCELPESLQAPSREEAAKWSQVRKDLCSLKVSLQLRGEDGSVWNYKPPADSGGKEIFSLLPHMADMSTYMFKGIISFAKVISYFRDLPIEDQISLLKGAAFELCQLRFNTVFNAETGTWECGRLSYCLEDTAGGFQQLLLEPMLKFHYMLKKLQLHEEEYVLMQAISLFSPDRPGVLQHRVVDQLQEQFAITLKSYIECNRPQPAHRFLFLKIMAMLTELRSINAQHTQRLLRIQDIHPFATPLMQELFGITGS
* hit, by the source's call.

For O=C(Nc1cccc(-c2csc(Nc3ccc(Cl)cc3)n2)c1)c1cccc(C(F)(F)F)c1 the results were Arr AP2 block 29, A3G deaminase 19, PolyA inh 8, AHR activator 106*, UCH37 inh 5, APOBEC3A inh -1, AHR act confirm 37 and PXR act counter 25*.
COc1ccc(C(=O)NN=Cc2ccc(OC)c(COc3ccc(F)cc3)c2)cc1 was read as UCH37 inh -3.
`O=c1c(-c2ccccc2)n[nH]c2ccccc12` gave Arr AP2 block 6, A3G deaminase -4, PolyA inh -4, AHR activator 117*, UCH37 inh 0, APOBEC3A inh -3, AHR act confirm 81* and PXR act counter 26*.
For CC1CCCC(=NNc2ccc(Cl)c(C(=O)O)c2)C1 (stereo not drawn) the results were UCH37 inh 2.
CCc1nnc(NC(=O)C2CCN(C(=O)c3ccco3)CC2)s1 was read as Arr AP2 block 3, A3G deaminase -2, PolyA inh 17, AHR activator -2, UCH37 inh 4 and APOBEC3A inh -1.
For COc1ccc(NC(=O)COc2ccc(C=NNC(=O)c3cccnc3)cc2OC)cc1 the results were UCH37 inh 4.
`C/C(C=NNC(=O)c1ccco1)=C\c1ccccc1` gave UCH37 inh 7.
Screening Cc1ccc(C(=O)Nc2ccc3c(c2)OCO3)cc1Cl returned Arr AP2 block 0, A3G deaminase 34, PolyA inh -1, AHR activator 94*, APOBEC3A inh 4, AHR act confirm 118* and PXR act counter 38*.
For CC(=O)c1c(C)[nH]c(C(=O)NCCC2=CCCCC2)c1C the results were Arr AP2 block -6, A3G deaminase -8, PolyA inh 4, AHR activator 146*, UCH37 inh -1, APOBEC3A inh -4, AHR act confirm 110* and PXR act counter 70*.
For CCn1c(C)nc2cc(C(=O)NN=C(C)c3ccccc3O)ccc21 the results were UCH37 inh -2.
Cc1cnc(NC(=O)c2ccc(-c3nc4ccccc4s3)o2)s1 was read as Arr AP2 block 4, A3G deaminase 0, PolyA inh -26, AHR activator 89*, UCH37 inh -12, APOBEC3A inh 6, AHR act confirm 114* and PXR act counter 14*.
For S=c1nc2ccccc2c2nc(-c3ccccc3Cl)[nH]n12 the results were Arr AP2 block 7, A3G deaminase -10, PolyA inh -5, AHR activator 134*, APOBEC3A inh -8, AHR act confirm 129* and PXR act counter 28*.
Screening COc1ccccc1N(CC(O)Cn1c2ccccc2c2ccccc21)S(=O)(=O)c1ccccc1 (stereo not drawn) returned Arr AP2 block 1, A3G deaminase -9, PolyA inh 6, AHR activator 45, UCH37 inh 7 and APOBEC3A inh -6.
For CCN(CC)C(=O)C1CCCN(c2ccc([N+](=O)[O-])cc2C=NNC(=O)c2cccc(O)c2)C1 (stereo not drawn) the results were UCH37 inh 1.
Screening CN1CCc2c(sc3c2C(=O)NC(c2cccs2)N3)C1 (stereo not drawn) returned Arr AP2 block -4, A3G deaminase 1, PolyA inh -7, AHR activator 85*, UCH37 inh -7, APOBEC3A inh 3, AHR act confirm 92* and PXR act counter 37*.
NC(=S)N/N=C\c1ccc(-c2cccc(Cl)c2Cl)o1 was read as Arr AP2 block 1, A3G deaminase -14, PolyA inh 2, AHR activator 107*, APOBEC3A inh -3, AHR act confirm 110* and PXR act counter 26*.
`CC1CC(=NNC(N)=S)c2cc(Cl)ccc2S1` (stereo not drawn) gave UCH37 inh -24.
C(=NN(Cc1ccccc1)c1ccccc1)c1ccco1 was read as UCH37 inh 1.
Screening COc1ccc(C(=O)Nc2ccccc2-c2nnn(CC(=O)NCc3ccco3)n2)cc1 returned Arr AP2 block 8, A3G deaminase -6, PolyA inh 26, AHR activator 103*, UCH37 inh -3, APOBEC3A inh -4, AHR act confirm -1 and PXR act counter 26*.
CCCCNC(=O)N(O)C1N(N=Cc2ccccc2O)C(=S)SC1(C)C (stereo not drawn) was read as UCH37 inh 3.
Screening Cn1cc(/C=C2/SC(=O)N(c3ccccc3)C2=O)c2ccccc21 returned Arr AP2 block -2, A3G deaminase 0, PolyA inh -10, AHR activator 101*, UCH37 inh -2, APOBEC3A inh 2, AHR act confirm 87* and PXR act counter 17*.
`Cc1c(C(=O)Nc2ccc(N3CCOCC3)cc2)oc2ccccc12` gave Arr AP2 block 14, A3G deaminase -3, PolyA inh -11, AHR activator 85*, UCH37 inh 1, APOBEC3A inh 3, AHR act confirm 131* and PXR act counter 19*.
`COc1ccc(C(CC(=O)N2CCCC2)c2c(OC)cc(OC)c3ccc(=O)oc23)cc1` (stereo not drawn) gave Arr AP2 block 23, A3G deaminase -3, PolyA inh -8, AHR activator 1, UCH37 inh -39 and APOBEC3A inh 7.
CCOc1ccc(-c2cc(C(=O)NN=C(C)c3cccnc3)c3ccccc3n2)cc1 was read as UCH37 inh -43.
For Cn1c(O)c(N=NC(=O)c2cc(-c3cccs3)nc3ccccc23)c2ccccc21 the results were Arr AP2 block 0, A3G deaminase 2, PolyA inh 13, AHR activator 17, UCH37 inh 0 and APOBEC3A inh 2.

Assay outcomes (PubChem BioAssay)
